Data reported in ChEMBL document CHEMBL6134766, “Design, synthesis, and evaluation of benzhydrylpiperazine-based novel dual COX-2/5-LOX inhibitors with anti-inflammatory and anti-cancer activity” (RSC Med Chem, 2025).
Counter-ions that a name gives are not always drawn. Activity calls are given as the source filed them. No cut-off for these calls is given here.

Tests used:
[1] = target: T1, Prostaglandin G/H synthase 1 (Ovis aries, UniProt P05979); assay: Inhibition of ovine COX-1 using arachidonic acid as substrate in presence of hemin by TMPD reagent-based colorimetry
T1 sequence (P05979 whole entry): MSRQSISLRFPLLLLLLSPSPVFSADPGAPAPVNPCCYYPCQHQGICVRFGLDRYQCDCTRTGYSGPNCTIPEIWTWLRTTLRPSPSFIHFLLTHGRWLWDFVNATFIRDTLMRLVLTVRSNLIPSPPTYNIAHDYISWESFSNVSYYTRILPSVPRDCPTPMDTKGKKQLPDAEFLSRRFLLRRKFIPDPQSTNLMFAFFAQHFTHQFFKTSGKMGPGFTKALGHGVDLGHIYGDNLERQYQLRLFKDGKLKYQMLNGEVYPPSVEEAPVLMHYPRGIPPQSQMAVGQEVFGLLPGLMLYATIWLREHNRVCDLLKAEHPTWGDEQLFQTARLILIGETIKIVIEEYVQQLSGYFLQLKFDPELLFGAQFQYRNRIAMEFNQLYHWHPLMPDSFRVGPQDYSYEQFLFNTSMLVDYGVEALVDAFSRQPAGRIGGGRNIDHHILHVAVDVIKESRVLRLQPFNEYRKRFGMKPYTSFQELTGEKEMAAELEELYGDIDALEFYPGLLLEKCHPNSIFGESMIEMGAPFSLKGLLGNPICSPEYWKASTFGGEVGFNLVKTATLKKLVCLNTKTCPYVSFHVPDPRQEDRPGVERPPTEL

[2] = target: T2, Polyunsaturated fatty acid 5-lipoxygenase (Homo sapiens, UniProt P09917); assay: Inhibition of 5-LOX (unknown origin) using arachidonic acid as substrate preincubated for 5 mins followed by substrate addition measured after 10 mins by spectrophotometry
T2 sequence (P09917 whole entry): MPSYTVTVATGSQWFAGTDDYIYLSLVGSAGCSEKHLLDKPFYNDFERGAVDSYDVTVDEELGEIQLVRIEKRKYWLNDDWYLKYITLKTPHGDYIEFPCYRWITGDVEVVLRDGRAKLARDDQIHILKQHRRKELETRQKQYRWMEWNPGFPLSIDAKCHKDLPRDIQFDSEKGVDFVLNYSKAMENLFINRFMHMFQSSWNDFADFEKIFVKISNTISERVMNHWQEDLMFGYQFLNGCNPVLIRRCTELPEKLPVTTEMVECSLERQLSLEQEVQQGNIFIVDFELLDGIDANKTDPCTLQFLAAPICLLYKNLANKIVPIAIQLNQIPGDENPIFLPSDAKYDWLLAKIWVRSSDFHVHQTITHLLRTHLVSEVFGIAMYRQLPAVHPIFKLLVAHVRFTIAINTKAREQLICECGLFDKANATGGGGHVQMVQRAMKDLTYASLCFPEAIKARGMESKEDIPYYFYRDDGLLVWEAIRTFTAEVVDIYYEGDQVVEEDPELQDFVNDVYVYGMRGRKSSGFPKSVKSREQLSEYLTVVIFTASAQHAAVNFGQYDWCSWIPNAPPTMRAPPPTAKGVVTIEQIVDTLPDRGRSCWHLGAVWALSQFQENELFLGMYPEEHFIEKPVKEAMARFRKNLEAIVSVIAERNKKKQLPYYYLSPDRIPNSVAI

[3] = test system: Rattus norvegicus; assay: Anti-inflammatory activity in arachidonic acid-induced paw edema Wistar rat model assessed as protection against swelling thickness of paw at 10 mg/kg, po measured after 1 hr by digital vernier caliper (reference value: 0 %); assay type: functional
[4] = test system: Rattus norvegicus; assay: Anti-inflammatory activity in arachidonic acid-induced paw edema Wistar rat model assessed as swelling thickness of paw at 10 mg/kg, po measured after 1 hr by digital vernier caliper (reference value: 6.51 +/- 0.37 millimeter); assay type: functional
[5] = test system: COLO 205; assay: Cytotoxicity against human COLO 205 cells assessed as growth inhibition incubated for 48 hrs by SRB assay; details: COLO 205, 48 h
[6] = test system: MIA PaCa-2; assay: Cytotoxicity against human MIA PaCa-2 cells assessed as growth inhibition incubated for 48 hrs by SRB assay; details: MIA PaCa-2, 48 h
[7] = test system: A549; assay: Cytotoxicity against human A549 cells assessed as growth inhibition incubated for 48 hrs by SRB assay; details: A549, 48 h
[8] = test system: Rattus norvegicus; assay: Cardio-protective activity in ISO-treated Wistar rat assessed as decrease in serum LDH level at 10 mg/kg, po; assay type: functional, organism-based
In short: (§1)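 Rats (n = 6/group) given ISO 100 mg kg−1 s.c., then oral test compound in 0.3% CMC; vehicle controls. Retro-orbital blood, serum separated at 4000 rpm, 4 °C, 10 min; LDH and CK-MB by commercial kits; mean ± SD.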

[9] = test system: Rattus norvegicus; assay: Cardio-protective activity in ISO-treated Wistar rat assessed as decrease in serum CK-MB level at 10 mg/kg, po; assay type: functional, organism-based; in short: as §1

Row | SMILES | IC50 [1] [µM] | IC50 [2] [µM] | also measured
1 | Oc1cccc(-c2nnc(CN3CCN(C(c4ccccc4)c4ccc(Cl)cc4)CC3)o2)c1 (configuration not stated) | 36.3 | 20.3 | –
2 | Fc1ccc(-c2nnc(CN3CCN(C(c4ccccc4)c4ccc(Cl)cc4)CC3)o2)c(F)c1 (configuration not stated) | 34.8 | 9.33 | –
3 | Clc1ccc(C(c2ccccc2)N2CCN(Cc3nnc(-c4ccc(Cl)cc4Cl)o3)CC2)cc1 (configuration not stated) | 30.3 | 14.4 | –
4 | N#Cc1cccc(-c2nnc(CN3CCN(C(c4ccccc4)c4ccc(Cl)cc4)CC3)o2)c1 (configuration not stated) | 23 | 15 | –
5 | CC(c1cc2ccccc2s1)N(O)C(N)=O (configuration not stated) [ZILEUTON] | – | – | Activity [3]: 47.95%; Activity [4]: 3.39 mm
6 | O=[N+]([O-])c1ccccc1-c1nnc(CN2CCN(C(c3ccccc3)c3ccc(Cl)cc3)CC2)o1 (configuration not stated) | 29.9 | 13.5 | –
7 | COc1cccc(-c2nnc(CN3CCN(C(c4ccccc4)c4ccc(Cl)cc4)CC3)o2)c1 (configuration not stated) | 36.3 | 15.3 | –
8 | O=[N+]([O-])c1cc(-c2nnc(CN3CCN(C(c4ccccc4)c4ccc(Cl)cc4)CC3)o2)cc([N+](=O)[O-])c1 (configuration not stated) | 37.7 | 18 | –
9 | Clc1ccc(C(c2ccccc2)N2CCN(Cc3nnc(-c4ccccc4)o3)CC2)cc1 (configuration not stated) | 38.4 | 9.81 | –
10 | FC(F)(F)Oc1ccc(-c2nnc(CN3CCN(C(c4ccccc4)c4ccc(Cl)cc4)CC3)o2)cc1 (configuration not stated) | 27.9 | 9.4 | –
11 | Cc1cccc(-c2nnc(CN3CCN(C(c4ccccc4)c4ccc(Cl)cc4)CC3)o2)c1 (configuration not stated) | 30.7 | 9.89 | –
12 | Cc1ccc(-c2nnc(CN3CCN(C(c4ccccc4)c4ccc(Cl)cc4)CC3)o2)cc1 (configuration not stated) | 32.1 | 18.1 | –
13 | COc1ccc(-c2nnc(CN3CCN(C(c4ccccc4)c4ccc(Cl)cc4)CC3)o2)cc1 (configuration not stated) | 34.5 | 10.3 | –
14 | Fc1cc(F)c(-c2nnc(CN3CCN(C(c4ccccc4)c4ccc(Cl)cc4)CC3)o2)cc1F (configuration not stated) | 32.7 | 19.9 | –
15 | O=[N+]([O-])c1cc(-c2nnc(CN3CCN(C(c4ccccc4)c4ccc(Cl)cc4)CC3)o2)ccc1Cl (configuration not stated) | 38.5 | 11.2 | –
16 | N#Cc1ccc(-c2nnc(CN3CCN(C(c4ccccc4)c4ccc(Cl)cc4)CC3)o2)cc1 (configuration not stated) | 25.5 | 13.5 | –
17 | COc1cccc2c1C(=O)c1c(O)c3c(c(O)c1C2=O)C[C@@](O)(C(=O)CO)C[C@@H]3O[C@H]1C[C@H](N)[C@H](O)[C@H](C)O1 [DOXORUBICIN HYDROCHLORIDE] | – | – | GI50 [5]: 100 nM; GI50 [6]: 2 nM; GI50 [7]: 77 nM
18 | FC(F)(F)c1ccc(-c2nnc(CN3CCN(C(c4ccccc4)c4ccc(Cl)cc4)CC3)o2)cc1 (configuration not stated) | 27 | 13.7 | –
19 | Oc1ccc(-c2nnc(CN3CCN(C(c4ccccc4)c4ccc(Cl)cc4)CC3)o2)cc1 (configuration not stated) | 36.3 | 10.8 | –
20 | Fc1ccc(-c2nnc(CN3CCN(C(c4ccccc4)c4ccc(Cl)cc4)CC3)o2)cc1 (configuration not stated) | 34.2 | 11.6 | –
21 | Cc1ccc(-c2cc(C(F)(F)F)nn2-c2ccc(S(N)(=O)=O)cc2)cc1 [CELECOXIB] | – | – | Activity [3]: 72.59%; Activity [8]: inactive; Activity [9]: inactive; Activity [4]: 1.79 mm
22 | Clc1ccc(C(c2ccccc2)N2CCN(Cc3nnc(-c4cccc(Cl)c4)o3)CC2)cc1 (configuration not stated) | 32 | 16.2 | –
